Here are results for seven compounds from PMC6153321 (Pharmacology Research & Perspectives, 2018).

Assay [1] concerns β‐adrenoceptors. Put plainly: CAMYEL BRET isoprenaline-induced cAMP, HEK293A parental cells. In kind it is cell-based, human. The following applies: 10 μmol L^−1. In short, it runs like this:
(§1)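 HEK293A parental or Gαs-knockout cells were co-transfected with CAMYEL and RXFP1, then reseeded overnight in phenol-red-free HEPES medium. Isoprenaline (10 μmol L⁻¹) served as a control for endogenous Gαs-coupled β-adrenoceptor signalling. Read-out: vehicle-subtracted, sign-inverted 535/475 nm BRET ratio; three independent experiments.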

Assay [2] concerns β‐adrenoceptors. In words: CAMYEL BRET isoprenaline-induced cAMP, HEK293A ΔGαs cells. It is filed as cell-based, human. The conditions noted are these: 10 μmol L^−1. The gist of the method:
as §1

The subject of another assay is GH3B6 cells. The conditions noted are these: cited from earlier work.
Assay [3] deals with adenylate cyclase. In words: CAMYEL BRET forskolin-induced cAMP, HEK-RXFP2 cells. In kind it is cell-based, human. The conditions noted are these: 45 minutes. In short, it runs like this:
(§2)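 HEK cells stably expressing RXFP1 (HEK293T background) or RXFP2 were transiently transfected with CAMYEL, then reseeded next day in phenol-red-free complete medium with 25 mmol L⁻¹ HEPES. At 37°C, cells got coelenterazine h (5 μmol L⁻¹ final) for a 5-min baseline, then vehicle, forskolin or agonist for 45 min. Read-out was vehicle-subtracted citrine/Rluc BRET ratio, sign-inverted. Agonist curves at 5 and 45 min as % of 10 μmol L⁻¹ forskolin maximum; n=3.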
(In general: In BRET a luciferase serves as donor, and the signal depends on an acceptor being close.)

For assay [4], the system named is adenylate cyclase. Put plainly: CAMYEL BRET forskolin-induced cAMP, THP-1 CAMYEL cells. The conditions noted are these: high-CAMYEL THP‐1 cells, three independent experiments. It is filed as cell-based, human.
Assay [5] concerns adenylate cyclase. In words: CAMYEL BRET forskolin-induced cAMP, HEK-RXFP1 cells. In kind it is cell-based, human. The following applies: 45 minutes, three independent experiments. The gist of the method: as §2
In assay [6] the test system is adenylate cyclase. In words: CAMYEL BRET forskolin-induced cAMP, HEK293A parental cells. In kind it is cell-based, human. The conditions noted are these: 45 minutes, three independent experiments.
Assay [7] relates to adenylate cyclase. Put plainly: CAMYEL BRET forskolin-induced cAMP, HEK293A ΔGαs cells. In kind it is cell-based, human.
Assay [8] concerns adenylate cyclase. The conditions noted are these: cited from earlier work.
Assay [9] concerns the target T1, RXFP3 (Homo sapiens, UniProt Q9NSD7).
T1 sequence (Q9NSD7 1-469): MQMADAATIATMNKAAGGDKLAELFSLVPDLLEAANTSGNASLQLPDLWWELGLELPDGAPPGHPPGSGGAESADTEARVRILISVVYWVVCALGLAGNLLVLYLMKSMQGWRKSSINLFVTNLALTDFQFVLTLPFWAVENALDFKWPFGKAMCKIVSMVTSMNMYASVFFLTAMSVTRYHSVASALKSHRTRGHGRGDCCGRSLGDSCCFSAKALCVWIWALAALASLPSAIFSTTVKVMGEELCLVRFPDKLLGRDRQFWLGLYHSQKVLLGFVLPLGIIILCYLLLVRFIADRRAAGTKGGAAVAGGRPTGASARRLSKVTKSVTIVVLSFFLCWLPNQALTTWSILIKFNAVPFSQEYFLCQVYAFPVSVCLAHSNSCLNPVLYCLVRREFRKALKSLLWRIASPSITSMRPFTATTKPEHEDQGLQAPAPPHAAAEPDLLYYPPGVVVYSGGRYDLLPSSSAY
In words: CAMYEL BRET inhibition of forskolin-stimulated cAMP, CHO-RXFP3 cells. The conditions noted are these: agonist 100 nmol L^−1‐10 μmol L^−1, at about 20‐25 minutes. In kind it is cell-based.

For assay [10], the target named is T1, RXFP3. Put plainly: CAMYEL BRET inhibition of forskolin-stimulated cAMP, HEK-RXFP3 cells. It is filed as cell-based. The following applies: 45 minutes, mean ± SEM, three independent experiments.
The target of another assay is RXFP2 (Homo sapiens, UniProt Q8WXD0). Put plainly: CAMYEL BRET real-time cAMP activation, HEK-RXFP2 cells. In kind it is cell-based. The gist of the method:
as §2

Bridge positions count the residues as written; N and C are the ends. Square brackets hold non-standard residues; d marks the D form. Ends that are not written are not given here. Peptide text beside a SMILES is read from it. I, II: the chains in the order shown. S5 = C=CCCC[C@](C)(N)C(=O)O

RXFP2, sequence (Q8WXD0 whole entry): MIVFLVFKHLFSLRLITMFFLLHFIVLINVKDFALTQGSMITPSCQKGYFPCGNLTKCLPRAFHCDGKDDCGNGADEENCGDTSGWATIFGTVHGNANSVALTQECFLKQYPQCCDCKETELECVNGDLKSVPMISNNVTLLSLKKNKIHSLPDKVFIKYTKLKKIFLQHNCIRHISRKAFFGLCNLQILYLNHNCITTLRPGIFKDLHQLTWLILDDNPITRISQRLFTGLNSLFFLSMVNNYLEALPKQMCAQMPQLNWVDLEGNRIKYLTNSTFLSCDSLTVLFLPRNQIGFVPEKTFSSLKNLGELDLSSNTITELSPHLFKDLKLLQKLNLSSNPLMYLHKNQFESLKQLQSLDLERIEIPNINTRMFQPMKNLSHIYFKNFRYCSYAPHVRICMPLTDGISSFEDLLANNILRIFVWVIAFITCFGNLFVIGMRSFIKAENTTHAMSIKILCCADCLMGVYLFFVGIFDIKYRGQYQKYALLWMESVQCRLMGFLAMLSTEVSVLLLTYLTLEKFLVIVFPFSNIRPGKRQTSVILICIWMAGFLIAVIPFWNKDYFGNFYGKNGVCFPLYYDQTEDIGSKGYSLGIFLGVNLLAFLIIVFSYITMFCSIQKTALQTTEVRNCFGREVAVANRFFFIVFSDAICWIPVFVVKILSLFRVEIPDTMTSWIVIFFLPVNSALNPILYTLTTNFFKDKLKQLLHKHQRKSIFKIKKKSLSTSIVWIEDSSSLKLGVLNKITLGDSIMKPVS

Take `CC(C)NCC(O)c1ccc(O)c(O)c1` (centres unmarked) [Isoprenaline]: the “cAMP response to isoprenaline” value in the assay on β‐adrenoceptors [1] is reported as “robust in the parental cells”; in the assay with β‐adrenoceptors [2] it was “abolished in the ΔGαs cells”.
Take thyrotropin‐releasing hormone: in the assay with GH3B6 cells, the “cAMP activity reported by AC8‐localized sensor” value is recorded as “increases in cAMP activity” and the “cAMP activity reported by cytosolic or plasma membrane FRET biosensors” value is recorded as “not the cytosolic or membrane forms”.
`C=C[C@@]1(C)CC(=O)[C@]2(O)[C@@]3(C)[C@@H](O)CCC(C)(C)[C@@H]3[C@H](O)[C@H](OC(C)=O)[C@@]2(C)O1` [forskolin]: the “potency (pEC50) of forskolin” value in the assay with adenylate cyclase [3] (HEK‐RXFP2, three independent experiments) was determined as 5.92 ± 0.08; with adenylate cyclase [5], 6.77 ± 0.07. The “forskolin potency in HEK‐RXFP2 relative to HEK‐RXFP1 cells” value in the assay on adenylate cyclase [3] (P < 0.01) is “nearly ten times lower than that seen in the HEK‐RXFP1 cells”. For the same compound, the “potency of forskolin (pEC50)” value with adenylate cyclase [4] (5 minutes) is 5.29 ± 0.03; in the assay with adenylate cyclase [4] (45 minutes), 4.93 ± 0.05; in the assay with adenylate cyclase [6], 5.91 ± 0.04; in the assay on adenylate cyclase [7] (45 minutes, HEK293A ΔGαs with re‐expression of Gαs, three independent experiments) it was 7.1 ± 1.29. Further, the “forskolin-induced cAMP activity” value in the assay on adenylate cyclase [7] (HEK293A ΔGαs, without Gαs re-expression) is on record as “very weak cAMP activity”. In the assay with adenylate cyclase [7] (HEK293A ΔGαs, increase only transient), the “forskolin concentration required to detect a cAMP increase” value was above 10 µmol/L. Further, in the assay with adenylate cyclase [8], the “affinity for adenylate cyclase in the absence of Gαs” value is “lower affinity for adenylate cyclase in the absence of Gαs”.
Consider “vasoactive intestinal peptide: treatment of GH3B6 cells in cited work (ref 49) (HSDAVFTDNYTRLRKQMAVKKYLNSILN; ends and bridges not checked; UniProt P01282 125-152, looked up)”, for which the “cAMP activity reported by AC8‐localized sensor” value in the assay with GH3B6 cells is recorded as “not detected by an AC8‐localized sensor”.
On to `CC[C@H](C)[C@@H]1NC(=O)[C@H](Cc2ccccc2)NC(=O)[C@@](C)(NC(=O)[C@H](CCCNC(=N)N)NC(=O)CNC(=O)[C@@H](N)CO)CCCC=CCCC[C@@](C)(C(=O)N[C@H](C(=O)N[C@H](C(=O)N[C@@H](Cc2ccccc2)C(=O)N[C@H](C(=O)N[C@@H](CO)C(=O)NCC(=O)NCC(=O)N[C@@H](CO)C(=O)N[C@@H](CCCNC(=N)N)C(=O)N[C@@H](Cc2c[nH]c3ccccc23)C(N)=O)[C@@H](C)O)[C@@H](C)CC)C(C)C)NC(=O)[C@H](CCCNC(=N)N)NC1=O` [Peptide 5] (H-SGR[S5]FIR[S5]VIFTSGGSRW-NH2; staple 4-8; N-terminus and C-terminus assumed), for which the “inhibition of forskolin-stimulated cAMP at higher concentrations” value at RXFP3 [9] is reported as “Complete or near‐complete inhibition”.
For the compound `CC[C@H](C)[C@@H]1NC(=O)[C@H](Cc2ccccc2)NC(=O)[C@H](CCC(=O)O)NC(=O)[C@H](CCCNC(=N)N)NC(=O)CNC(=O)[C@@H](NC(=O)[C@H](CC(C)C)NC(=O)[C@H](CCCNC(=N)N)NC(=O)[C@@H](NC(=O)CNC(=O)[C@H](Cc2ccc(O)cc2)NC(=O)[C@@H]2CCCN2C(=O)[C@H](C)NC(=O)[C@H](C)NC(=O)[C@@H](N)CCCNC(=N)N)C(C)C)CSSC[C@H](N)C(=O)N[C@@H](CCCCN)C(=O)N[C@@H](Cc2c[nH]c3ccccc23)C(=O)NCC(=O)N[C@@H](C)C(=O)N[C@@H](CO)C(=O)N[C@@H](CCCCN)C(=O)N[C@@H](CO)C(=O)N[C@@H](CCC(=O)O)C(=O)N[C@@H]([C@@H](C)CC)C(=O)N[C@@H](CO)C(=O)N[C@@H](CO)C(=O)N[C@@H](CC(C)C)C(=O)N[C@H](C(=O)O)CSSC[C@@H](C(=O)NCC(=O)NCC(=O)N[C@@H](CO)C(=O)N[C@@H](CCCNC(=N)N)C(=O)N[C@@H](Cc2c[nH]c3ccccc23)C(=O)O)NC(=O)[C@H]([C@@H](C)O)NC(=O)[C@H](Cc2ccccc2)NC(=O)[C@H]([C@@H](C)CC)NC(=O)[C@H](C(C)C)NC(=O)[C@H](C)NC(=O)[C@H](CCCNC(=N)N)NC1=O` [Analogue 2], the “inhibition of forskolin-stimulated cAMP at higher concentrations” value at RXFP3 [9] is on record as “Complete or near‐complete inhibition”. The pEC50 entry at RXFP3 [10] was “Ambiguous”.
On to “I: PTPEMREKLCGHHFVRALVRVCGGPRWSTEA / II: AAATNPARYCCLSGCTQQDLLTLCPY (disulfide I:10-II:11, I:22-II:24, II:10-II:15) [INSL3]”, for which the “potency increase between 5 and 45 minutes” value at RXFP2 (P < 0.01) is given as around 10 fold. Moreover, on RXFP2 (sub‐maximal concentrations), the “temporal pattern of cAMP activity” value was “slow, sustained increases”.
